Test results published in ChEMBL document CHEMBL4706553, “Discovery of potent small molecule PROTACs targeting mutant EGFR” (Eur J Med Chem, 2020).
The source made the active and inactive calls.

Tests used:
[1] = molecular target: von Hippel-Lindau disease tumor suppressor/Epidermal growth factor receptor (Homo sapiens, UniProt P00533+P40337); assay: Protac activity at VHL/EGFR del19 mutant in human HCC827 cells assessed as induction of EGFR degradation measured after 48 hrs by Western blot analysis; type: cell-based
Procedure, shortened: (§1)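 HCC827 cells seeded at 0.5–1 × 10⁶ per well, then treated at the stated concentrations for 48 h. EGFR by Western blot; n = 3. DC₅₀ (concentration giving 50% EGFR loss) by nonlinear regression, log(inhibitor) vs response.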

[2] = tested on: von Hippel-Lindau disease tumor suppressor/Epidermal growth factor receptor (Homo sapiens), P00533+P40337 [UNDEFINED MUTATION]; assay: Protac activity at VHL/EGFR del19 mutant in human HCC827 cells assessed as induction of EGFR degradation at 333 nM measured after 24 hrs by Western blot analysis; type: cell-based
Procedure, shortened: (§2)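 HCC827 cells seeded at 0.5–1 × 10⁶ per well, grown 24 h, then treated at the stated concentrations for 24 h. EGFR^del19 level by Western blot with anti-EGFR antibody and β-actin loading control.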

[3] = tested on: von Hippel-Lindau disease tumor suppressor/Epidermal growth factor receptor (Homo sapiens), P00533+P40337 [UNDEFINED MUTATION]; assay: Protac activity at VHL/EGFR del19 mutant in human HCC827 cells assessed as induction of EGFR degradation at 1 to 33 nM incubated for 24 hrs by Western blot analysis; type: cell-based; conditions: dose 1-33 nM; procedure, shortened: as §2
[4] = tested on: von Hippel-Lindau disease tumor suppressor/Epidermal growth factor receptor (Homo sapiens), P00533+P40337 [L858R,T790M]; assay: Protac activity at VHL/EGFR L858R/T790M mutant in human H1975 cells assessed as induction of degradation of EGFR at 1 uM pretreated with autophagy inhibitor, chloroquine for 2 hrs followed by incubation with compound for 24 hrs by Western blot analysis; type: cell-based; conditions: NCI-H1975
Procedure, shortened: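 H1975 cells pretreated with chloroquine for 2 h, then exposed to compound for 24 h. EGFR level by Western blot; n = 3.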

[5] = tested on: von Hippel-Lindau disease tumor suppressor/Epidermal growth factor receptor (Homo sapiens), P00533+P40337 [UNDEFINED MUTATION]; assay: Protac activity at VHL/EGFR del19 mutant in human HCC827 cells assessed as induction of EGFR degradation at 0.1 to 0.3 nM precultured in medium without FBS followed by incubation with compound for 16 hrs by Western blot analysis; type: cell-based; conditions: dose 0.1-0.3 nM
Procedure, shortened: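 HCC827 or H1975 cells precultured 8 h in medium with or without FBS, then treated at the stated concentrations for 16 h. EGFR protein by Western blot; n = 3.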

HCC827 [6] = assay: Inhibition of colony formation in human HCC827 cells at 1 nM incubated for 15 days by crystal violet staining based analysis; type: functional, cell-based; conditions: time 15.0 day
Procedure, shortened: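 Colony formation: 200 cells per well were seeded and incubated 24 h, then kept with compound for 15 days. After three PBS washes, cells were fixed in cold 75% ethanol and stained with 0.1% crystal violet in water for 1 h. Colonies were counted.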

[7] = tested on: von Hippel-Lindau disease tumor suppressor/Epidermal growth factor receptor (Homo sapiens), P00533+P40337 [L858R,T790M]; assay: Protac activity at VHL/EGFR L858R/T790M mutant in human H1975 cells assessed as maximal induction of degradation of EGFR incubated for 48 hrs by Western blot analysis relative to control; type: cell-based; conditions: NCI-H1975
Procedure, shortened: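 H1975 cells exposed to the stated concentrations for 48 h. EGFR by Western blot; n = 3. DC₅₀ by nonlinear regression, log(inhibitor) vs response.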

[8] = tested on: von Hippel-Lindau disease tumor suppressor/Epidermal growth factor receptor (Homo sapiens), P00533+P40337 [UNDEFINED MUTATION]; assay: Protac activity at VHL/EGFR del19 mutant in human HCC827 cells assessed as induction of EGFR degradation by measuring reduction in Akt phosphorylation at 3 nM incubated for 48 hrs by Western blot analysis; type: cell-based
Procedure, shortened: (§3)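 HCC827 or H1975 cells treated at the stated concentrations for 48 h. Lysates probed by Western blot for EGFR, P-EGFR, Akt and P-Akt (each 1:1000); n = 2.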

HepG2 = assay: Antiproliferative activity against human HepG2 cells expressing VEGFR2 assessed as cell growth inhibition measured after 72 hrs by MTT assay; type: functional, cell-based; conditions: HepG2, 72 h
Procedure, shortened: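 Cells were seeded at 3000–8000/well and allowed 24 h, then exposed to serial compound concentrations for 72 h. MTT (5 mg/mL stock in PBS) was added for 4 h, supernatant removed and DMSO added. IC50, defined as 50% growth inhibition, was derived by nonlinear regression (log inhibitor vs response).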

[9] = tested on: von Hippel-Lindau disease tumor suppressor/Epidermal growth factor receptor (Homo sapiens), P00533+P40337 [UNDEFINED MUTATION]; assay: Protac activity at VHL/EGFR del19 mutant in human HCC827 cells assessed as induction of EGFR degradation at 0.033 uM pretreated with VHL ligand, VHL-L for 2 hrs followed by incubation with compound for 24 hrs by Western blot analysis; type: cell-based
[10] = tested on: von Hippel-Lindau disease tumor suppressor/Epidermal growth factor receptor (Homo sapiens), P00533+P40337 [L858R,T790M]; assay: Protac activity at VHL/EGFR L858R/T790M mutant in human H1975 cells assessed as induction of degradation of EGFR at 0.33 to 1 uM incubated for 24 hrs by Western blot analysis; type: cell-based; conditions: NCI-H1975, dose 0.33-1 µM
Procedure, shortened: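 H1975 cells, after 24 h seeding, treated at the stated concentrations for 24 h. EGFR by Western blot with β-actin loading control.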

HCC827 [11] = assay: Induction of cell cycle arrest in human HCC827 cells assessed as accumulation at G1 phase at 10 to 100 nM measured after 48 hrs by propidium iodide staining based flow cytometry analysis; type: functional; conditions: dose 10-100 nM
Procedure, shortened: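 Cell cycle: cells were seeded at 0.5–1 × 10⁶ per well for 24 h, then treated 48 h. They were collected and washed twice in PBS, stained with PI/RNase at 37 °C for 15 min, and analysed by flow cytometry. n = 2.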

[12] = tested on: von Hippel-Lindau disease tumor suppressor/Epidermal growth factor receptor (Homo sapiens), P00533+P40337 [UNDEFINED MUTATION]; assay: Protac activity at VHL/EGFR del19 mutant in human HCC827 cells assessed as induction of EGFR degradation at 33 nM measured after 24 hrs by Western blot analysis; type: cell-based; procedure, shortened: as §2
[13] = tested on: von Hippel-Lindau disease tumor suppressor/Epidermal growth factor receptor (Homo sapiens), P00533+P40337 [UNDEFINED MUTATION]; assay: Protac activity at VHL/EGFR del19 mutant in human HCC827 cells assessed as induction of EGFR degradation at 33 nM by Western blot analysis; type: cell-based; conditions: time 12-72 hrs, TDE = time-dependent effect
Procedure, shortened: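 Time course in HCC827 cells at 33 nM, with protein harvested at each stated time point. EGFR^del19 detected by Western blot.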

[14] = tested on: von Hippel-Lindau disease tumor suppressor/Epidermal growth factor receptor (Homo sapiens), P00533+P40337 [UNDEFINED MUTATION]; assay: Protac activity at VHL/EGFR del19 mutant in human HCC827 cells assessed as induction of EGFR degradation at 0.033 uM pretreated with proteasome inhibitor, MG132 for 2 hrs followed by incubation with compound for 24 hrs by Western blot analysis; type: cell-based
NCI-H1975 = assay: Induction of apoptosis in human NCI-H1975 cells at 333 to 1000 nM measured after 48 hrs by AnnexinV-FITC/propidium iodide staining based flow cytometry analysis; type: functional, cell-based; conditions: dose 333-1000 nM
Procedure, shortened: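 To measure apoptosis, cells were seeded at 0.5–1 × 10⁶ per well, grown 24 h, then treated for 48 h. Collected cells were stained with an Annexin V-FITC apoptosis detection kit following its instructions, and apoptosis rate was read by flow cytometry. n = 2.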

[15] = tested on: von Hippel-Lindau disease tumor suppressor/Epidermal growth factor receptor (Homo sapiens), P00533+P40337 [L858R,T790M]; assay: Protac activity at VHL/EGFR L858R/T790M mutant in human H1975 cells assessed as induction of degradation of EGFR by measuring reduction in EGFR phosphorylation at 100 nM incubated for 48 hrs by Western blot analysis; type: cell-based; conditions: NCI-H1975; procedure, shortened: as §3
[16] = tested on: von Hippel-Lindau disease tumor suppressor/Epidermal growth factor receptor (Homo sapiens), P00533+P40337 [UNDEFINED MUTATION]; assay: Protac activity at VHL/EGFR del19 mutant in human HCC827 cells assessed as maximal induction of EGFR degradation at 33 nM measured after 48 hrs by Western blot analysis; type: cell-based; procedure, shortened: as §1
[17] = tested on: von Hippel-Lindau disease tumor suppressor/Epidermal growth factor receptor (Homo sapiens), P00533+P40337 [UNDEFINED MUTATION]; assay: Protac activity at VHL/EGFR del19 mutant in human HCC827 cells assessed as induction of EGFR degradation at 0.033 uM pretreated with autophagy inhibitor, chloroquine for 2 hrs followed by incubation with compound for 24 hrs by Western blot analysis; type: cell-based

Q: What does the source list for `Cc1ncsc1-c1ccc(CNC(=O)[C@@H]2C[C@@H](O)CN2C(=O)[C@@H](NC(=O)CCCCCCN2CCN(c3ccc(Nc4ncc5nc(Nc6ccccc6)n(C6CCCC6)c5n4)cc3)CC2)C(C)(C)C)cc1`?
A: DC50 [1]: 0.51 nM; Activity [2]: inactive; Activity [3]: Active; Activity [4]: inactive; Activity [5]: Active; inhibition (HCC827 [6]): Active; Emax [7]: 90.3%; Activity [8]: Active; IC50 (HepG2): > 5000 nM; Activity [9]: Active; Activity [10]: Active; Activity (HCC827 [11]): Active; Activity [12]: Active; Activity [13]: Tde; Activity [14]: Active; Activity (NCI-H1975): inactive; Activity [15]: Active; Emax [16]: 80.4%; Activity [17]: inactive
